# An excerpt weighted towards active compounds, which were near 3.1% of everything screened.
# GSIS activator: GLuc luminescence reporter in INS-1E cells, primary screen for activators of glucose-dependent secretion of insulin; INS-1E GLuc reporter insulin secretion, 2-3 h; activation, % at 16.6 µM; 370,000 tested, 0.61% active; AID 743287, 2014;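 active means lowest replicate activation of at least 40%, so every replicate reaches that level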;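 further: 0% = median of neutral control wells and 100% = median of IBMX positive control wells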
# rRNA inh HTS: reduced GFP signal of wild-type E. coli, primary screen, bacterial rRNA inhibitor project, GFP/RFP fluorescence, OD600, single point; E. coli WT GFP vs humanized-ribosome RFP mutants, 24 h; hits give low values; DMSO median 0, no signal -100; GFP signal change (wild-type ribosome), % (test concentration not listed); 350,000 tested, 1.6% active; AID 720706, 2013;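 active means significant combined selectivity score with lowered wild-type GFP, culture density cut under 30%, mutant RFP and density less affected; inactive means any of these conditions unmet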
# Env fusion inh: inhibitors of HIV-1 Env-driven cell-cell fusion, primary screen, HeLa-JRFL effector, CEM21 target cells, luciferase; inhibition, % at 12.3 µM; 360,000 tested, 1.1% active; AID 651610, 2012;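 active means mean replicate inhibition score of at least 50 and every replicate individually at or above 50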;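 further: 0% = plate neutral controls and 100% = maraviroc near 300 nM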
# Cneo AK release: Cryptococcus neoformans cell lysis inducers, primary screen, AK release luminescence, single concentration; 360,000 tested, 0.2% active; lysis activity, % at 15 µM; C. neoformans lysis, adenylate kinase release luminescence, 4 h; normalised: neutral wells 0, clomiphene wells 100;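 active means mean lysis activity across replicates of at least 80%, whatever share of replicates individually reach that level; inactive means mean lysis activity below 80%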
#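 Material – Cryptococcus neoformans yeast cells · Quantity – 5 × 10^6 yeast cells/mL · Buffer or medium – YPD medium · Compound – single dose · Timing – 4 h static compound exposure, 37 °C, read 1 h post-reagent · Signal – adenylate kinase release luminescence · Read-out basis – lysis from increased AK signal · Benchmarks – Clomiphene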
# F508del corr: F508del CFTR correction, initial screen, CFBE line, single point; CFBE cells, YFP halide quenching; stimulated with forskolin plus potentiator P3; % fluorescence drop versus neutral controls; AID 720511, 2013; activity (quench increase), % at 7.58 µM; 350,000 tested, 0.36% active;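 active means mean added fluorescence quench of at least 8% versus neutral control, with both replicates also reaching 8%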;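 further: cells transiently co-express mutant CFTR-F508del with the halide-sensitive YFP; corrector assay measuring rescue of mutant channel to the surface after 24 h compound exposure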
# miR-122 sensor: miR-122 Renilla sensor signal increase in Huh7, primary screen, miR-122 inhibitor project, cell-based, single point, plate reader; 340,000 tested, 0.3% active; Huh7 miR-122 Renilla luciferase sensor, 48 h; neutral wells = 0, positive control = 100; activation (reporter increase), % at 12.5 µM;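 active means mean replicate activation score at least 90 and every replicate individually at or above 90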;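 further: higher luciferase means less miR-122 activity so hits act as miR-122 inhibitors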
# * hit, by the source's call; · = no result given; [ ] = another dose, or the depositor's remark.
SMILES,GSIS activator,rRNA inh HTS,Env fusion inh,Cneo AK release,F508del corr,miR-122 sensor
C[C@@]12C(=O)N(Cc3ccc(F)cc3)CC(=O)N1[C@H]1c3cc(Cl)ccc3OC[C@@H]1[C@@H]2c1ccccc1,-8,7,77*,-3,-2,-9
COc1cccc(/C=N/NC(=O)C(=O)Nc2ccccc2OC(F)(F)C(F)F)c1O,-6,-32,-9,·,15*,·
O=C(NCc1ccccn1)c1coc(=O)c(Br)c1,102*,·,·,1,·,-4
O=S(=O)(N[C@@H]1CC[C@H](CCn2cc(C3(O)CCCC3)nn2)O[C@H]1CO)c1ccc(F)cc1,-11,4,-1[16.7 µM],0,1,·
Cc1cc(S(=O)(=O)NCCN2CCOCC2)c(C)s1,·,·,-79,1,·,34
Cc1ccc(-c2nnc(Nc3ccc(OCC(N)=O)cc3)c3ccccc23)cc1S(N)(=O)=O,7,-13,1,0,-1,30
C[C@@H]1CCCCO[C@@H](CN(C)C(=O)Nc2cccc3ccccc23)[C@@H](C)CN([C@H](C)CO)C(=O)c2cc(NC(=O)Nc3cccc4ccccc34)ccc2O1,53,4,-12[16.7 µM],-4,3,1[16.7 µM]
COc1cccc(CN(C)C[C@@H]2OCc3cn(nn3)CCCC(=O)N([C@H](C)CO)C[C@@H]2C)c1,1,1,-3[16.7 µM],1,0,-1[16.7 µM]
COc1cc(CN2CC(=O)N(c3ccccc3Cl)C2=S)cc(OC)c1OC,-4,-18*,14,0,5,·
Cc1cccc(NS(=O)(=O)c2cccc(C(=O)N3CCCCCCC3)c2)c1,-61,-62,10,0,7,163*
C/C=C/c1ccc([C@H]2[C@@H](C#N)N(S(=O)(=O)c3cccc(F)c3)[C@H]2CO)cc1,-2,-6,·,91*,1,·
C[C@@H]1CC2=C(C(=O)OC(C)(C)O2)[C@H](c2ccc(F)cc2)O1,56*,1,-12,·,-3,·
O=C(O)c1ccccc1Nc1ccccc1,·,·,-14,0,-3,-11
CN(C)CC(=O)Nc1ccc2c(c1)[C@H]1C[C@@H](CC(=O)NCc3cccc(F)c3)O[C@@H](CO)[C@H]1O2,10,9,-20[16.7 µM],-5,-2,0[16.7 µM]
O=[N+]([O-])c1ccccc1/C=C/C=N/n1c(-c2ccccc2F)n[nH]c1=S,23,-21*,-4,3,1,15
CC[C@@H](NC(=O)[C@@H](Cc1ccccc1)NC(=O)CC[C@H]1O[C@@H](n2ccc(=O)[nH]c2=O)[C@H](O)[C@@H]1O)c1ccccc1,5,-8.9*,-5,1,1,2
O=C(N/N=C/c1ccccc1O)C1SCCCS1,-5,-14*,-7,·,-4,·
CCc1nc2c(C#N)c(-c3ccc(Cl)cc3)ccn2n1,·,·,-61,0,·,-4
Cc1ccc2c(c1)C=CC(C#N)N2C(=O)c1ccccc1 (stereo not given),50*,-15,35,·,·,·
COc1ccc(S(=O)(=O)Nc2ccc3c(c2)C(=O)N([C@@H](C)CO)C[C@H](C)[C@@H](CN(C)C(=O)Nc2ccc4c(c2)OCO4)OCCCC[C@H](C)O3)cc1,-41,-2,10[16.7 µM],56,-2,2[16.7 µM]
C[C@@H]1CCCCO[C@H](CN(C)C(=O)C2CCCCC2)[C@H](C)CN([C@H](C)CO)C(=O)c2cc(NC(=O)CCC(F)(F)F)ccc2O1,-8,-3,22[16.7 µM],2,2,-6[16.7 µM]
Cc1ccc(-c2ccc3c(c2)O[C@@H](CN(C)C(=O)Nc2ccccc2)[C@@H](C)CN([C@@H](C)CO)S3(=O)=O)cc1,-33,0,-17[16.7 µM],0,0,·
CNC[C@H]1Oc2ccc(NC(C)=O)cc2CC(=O)N(C)C[C@@H]1C,11,1,·,·,·,·
COc1ccc(/C=C/C(=O)O)cc1S(=O)(=O)NCC1CCCO1 (stereo not given),·,13,5,7,1,7
O=C(NC12CC3CC(CC(C3)C1)C2)OCCNC1CCCCC1,10,5,77*,·,2,·
SMILES,GSIS activator,rRNA inh HTS,Env fusion inh,Cneo AK release,F508del corr,miR-122 sensor
Cc1ccccc1S(=O)(=O)N1C[C@@H](O)COC[C@H]2O[C@H](CC(=O)N3CCN(C)CC3)CC[C@@H]21,11,-1,-10[16.7 µM],-2,0,0[16.7 µM]
COc1ccc(CCNc2ccncn2)cc1,·,·,56*,0,·,-6
CCOc1ncccc1C(=O)Nc1cccc(S(=O)(=O)N2CCCCC2)c1,2,12,42,-1,1,·
O=C(C[C@H]1C[C@@H]2c3cc(NC(=O)NC4CCCC4)ccc3O[C@@H]2[C@@H](CO)O1)NCc1ccccc1F,-4,-5,-18[16.7 µM],50,1,2[16.7 µM]
C=CCNC(=S)Nc1sc2c(c1C(N)=O)CCCC2,-1,-31*,-2,-1,2,9
COc1cccc(S(=O)(=O)N2CCCCN3[C@H](CO)[C@@H](c4ccc(C#CCC(C)C)cc4)[C@H]3C2)c1,-2,-16,·,0,3,1[16.7 µM]
O=C(c1ccco1)N(Cc1ccccc1)Cc1ccccn1,46,5,-4,·,1,·
COc1ccc(OC)c(NC(=O)C2CCN(c3cc(-c4ccccc4)nc4ncnn34)CC2)c1,·,·,4,3,·,1
Brc1ccc2ncnc(NCc3ccco3)c2c1,-38,·,67*,0,·,8
C[C@H](CO)N1C[C@H](C)[C@@H](CN(C)C)Oc2ccc(NC(=O)CCC(F)(F)F)cc2CC1=O,20,3,·,-1,-3,-3[16.7 µM]
Cc1cc(Cl)ccc1OCC(=O)N1CCCN(C(=O)COc2ccc(Cl)cc2C)CC1,-38,·,115*,·,·,·
CCC(=O)N1CC2(C1)[C@H](c1ccc(-c3ccc(F)cc3)cc1)[C@H](CO)N2C(=O)CC,-7,-4,·,·,2,·
